# PAX8 inh HTS: inhibitors of PAX8 transcriptional activity in RMG-I cells | hit rate 1.2% among 360,000 | AID 652154 | RMG-I TPO-luciferase reporter, SteadyGlo, 24 h | inhibition, % at 12.6 µM;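 active = mean replicate inhibition at least 60% with every replicate also reaching 60%; inconclusive = only one of the two criteria is met; inactive = mean below 60% and not all replicates reaching 60%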;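 also: luciferase light reporting Pax8 driven TPO promoter activity; plate controls were median of neutral control wells for no effect and mitoxantrone controls for full effect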
# FN deposition inh: fibronectin deposition inhibition | inhibition, % at 12.6 µM | AID 743247 | hit rate 0.086% among 350,000 | AH1F fibroblasts, Alexa488-fibronectin deposition fluorescence, overnight;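 active = mean inhibition across replicates of 30% or more, regardless of how many single replicates reach that level; inconclusive = mean under 30% yet at least half of replicates reach 30%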;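 also: positive control wells lacked labelled fibronectin entirely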
#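 material = AH1F fibroblast monolayer depositing Alexa488-labelled fibronectin into matrix | amount = 10000 AH1F cells/well | buffer or medium = DMEM plus 2% serum, read in PBS | incubation = 1 h cell adhesion before compound, then overnight fibronectin incubation | detection = fluorescence at 485 nm excitation, 525 nm emission | evaluation = percent inhibition as loss of matrix-bound fibronectin fluorescence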
# EWS-Fli block: blocks EWS/Fli oncoprotein-driven transcription; AID 651661; inhibition, % at 12.6 µM; hit rate 0.67% among 350,000; A673 NR0B1-luciferase reporter, viability-normalised;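 active = mean inhibition of at least 50% after viability correction, with every replicate also passing that limit; inconclusive = mean reaches 50% but only one of two replicates passes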;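 also: firefly luciferase signal divided by Alamar Blue viability fluorescence both relative to DMSO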
# Env fusion inh: HIV envelope-mediated fusion inhibition. inhibition, % at 12.3 µM. hit rate 1.1% among 360,000. HeLa-JRFL Env/CEM21 cell fusion, luciferase;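 active = mean replicate inhibition score of at least 50 and every replicate individually at or above 50; inconclusive = only one of the two criteria met; inactive = mean below 50 and not all replicates reaching 50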;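 also: 0% = plate neutral controls and 100% = maraviroc near 300 nM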
# FGF22 binding: binders of recombinant human FGF22 by thermal shift | Q9HCT0 | SYPRO orange fluorescence; percent of sucrose octasulfate shift, DMSO zero | activity (Tm shift, normalised), % at 9.99 µM | hit rate 1.5% among 340,000 | AID 651658;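 active = mean Tm shift, scaled 0 neutral to 100 positive control, at about 1.3% or above, every replicate too, limit read from the data; inconclusive = no clear call, values can overlap the other calls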
# Target sequence (Q9HCT0 whole entry, looked up): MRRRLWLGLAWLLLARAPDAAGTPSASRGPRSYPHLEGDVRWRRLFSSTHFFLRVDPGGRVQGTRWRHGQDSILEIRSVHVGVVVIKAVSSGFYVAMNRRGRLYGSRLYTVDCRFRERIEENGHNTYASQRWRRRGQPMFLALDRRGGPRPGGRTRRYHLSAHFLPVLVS
# PGC1a acetyl inh: lowers PGC1a acetylation signal in U2OS cells; inhibition, % at 15.6 µM; AlphaScreen anti-acetyl-lysine; with virally co-expressed GCN5 acetyltransferase; AID 651687; hit rate 0.17% among 350,000;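 active = every replicate shows inhibition of at least 40%; inconclusive = mean inhibition at least 40% but some replicate below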;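 also: 0% = neutral control wells and 100% = positive control wells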
# An asterisk follows results filed as active; ? = inconclusive; . = no result given; [ ] = another dose, or the depositor's remark. Compounds with a hit are over-represented: about 3.1% of the library has one in this group of screens.
SMILES,PAX8 inh HTS,FN deposition inh,EWS-Fli block,Env fusion inh,FGF22 binding,PGC1a acetyl inh
COC(=O)COc1ccc(/C=N/NC(=O)CN(c2ccccc2OC)S(=O)(=O)c2ccccc2)cc1,69.5*,-3.6,34.3,-29.3,-0.1,.
C[C@@H]1CCCCO[C@@H](CN(C)C(=O)Nc2ccc(C(F)(F)F)cc2)[C@H](C)CN([C@H](C)CO)C(=O)c2cc(NC(=O)NC3CCCCC3)ccc2O1,-7.3,-8.5,3.7,38.1[16.7 µM],0.6,8.9
CC1(C(=O)Nc2cccc(C#N)c2)CCN1C(=O)CCc1ccccc1 (centres undefined),-12.1,3.7,1.4,-21.6,0.1,43.6*
O=C(C[C@@H]1CC[C@@H]2[C@H](COC[C@H](O)CN2C(=O)Nc2ccc(Cl)cc2)O1)NC1Cc2ccccc2C1,.,-14.3,.,.,-0.2,-5.6
O=C(NCCN1CCCC1)[C@@H]1[C@@H](CO)[C@@H]2Cn3c(cccc3=O)[C@@H]2N1Cc1ccccn1,.,-9.2,-6.5,.,.,-4.3
Cc1ccc(/C=C/C(=O)N2CCN(c3cccc(C(F)(F)F)c3)CC2)cc1,89.2*,-8.8,2.3,4.4,-0.1,.
CCCc1cc(C(=O)OC)c(NC(=O)CCCC(=O)O)s1,1.1,-7.4,9.2,10.6,43.7*,-3.8
Cc1ccc(S(=O)(=O)N2[C@H](C(C)C)[C@H]3[C@H]4C(=O)N(c5ccccc5)C(=O)[C@H]4CC(=O)[C@H]3[C@@H]2c2ccccc2)cc1,-17.7,2.3,-6.3,59.2*,0.6,1.7
C[C@H](CO)N1C[C@H](C)[C@H](CN(C)S(=O)(=O)c2cccs2)Oc2ccc(NC(=O)C3CCCCC3)cc2CC1=O,-9.6,.,-4.5,61.1*[16.7 µM],-0.1,-5.9
CC(C)NC(=O)Nc1ccc2c(c1)C(=O)N([C@H](C)CO)C[C@H](C)[C@@H](CN(C)S(=O)(=O)c1ccc(Cl)cc1)OCCCC[C@@H](C)O2,-3.3,-15.5,0.5,-43.1[16.7 µM],0.1,-6.6
COc1ccc(-c2cn(CC[C@H]3CC[C@H](NC(=O)Cc4ccccn4)[C@@H](CO)O3)nn2)cc1,85.7*,.,-8.2,19.7[16.7 µM],0.0,1.8
CCN(CCC#N)c1ccc(N2C(=O)CCCC2=O)cc1[N+](=O)[O-],-1.2,-15.4,-6.2,17.5,-0.4,0.6
CNC[C@H]1OCCCC[C@H](C)Oc2ccc(NS(=O)(=O)c3ccccc3)cc2C(=O)N([C@@H](C)CO)C[C@H]1C,-1.8,.,-3.0,9.8[16.7 µM],-0.3,3.1
C[C@@H]1CN([C@@H](C)CO)C(=O)c2cc(NS(=O)(=O)c3ccccc3)ccc2O[C@H]1CN(C)S(=O)(=O)c1cccs1,-0.3,.,3.3,32.0[16.7 µM],-0.2,1.3
CCN(CC)C(=O)CN1C(=O)c2cccc3cccc(c23)C1=O,28.7,13.1,5.6,14.5,43.1*,-7.7
CC(C)CC#Cc1ccc2c(c1)O[C@H](CN(C)Cc1ccc(F)cc1)[C@@H](C)CN([C@H](C)CO)S2(=O)=O,-4.0,.,22.7,13.3[16.7 µM],0.0,-1.1
CNC[C@H]1Oc2ccc(NS(=O)(=O)c3ccc(F)cc3)cc2CC(=O)N([C@@H](C)CO)C[C@@H]1C,-15.6,.,11.0,.,-0.2,-0.8
Cc1ccc(S(=O)(=O)N2CCC(C(=O)Nc3ccc(S(=O)(=O)N4CCCC4)cc3)CC2)cc1C,66.7*,3.1,10.7,1.3,-0.2,-15.9
O=C1N[C@H](c2ccccc2)COCc2cn(nn2)CC[C@@H]1Cc1ccc(C(F)(F)F)cc1,.,-1.6,.,.,.,.
CN(C[C@H]1[C@@H](c2ccccc2)[C@@H](CO)N1C(=O)C1CC1)C(=O)c1ccccn1,-5.2,-6.8,-4.7,.,.,2.2
Cc1cc(NC(=O)c2ccc(N3C(=O)C4C5C=CC(C5)C4C3=O)cc2)no1 (centres undefined),-10.4,18.1,-12.3,-15.5,44.3*,.
CC=Cc1ccc2n(c1=O)C[C@H]1[C@H](CO)[C@@H](C(=O)N3CCc4ccccc4C3)[C@@H]2N1Cc1ccccc1 (mixture of isomers),.,.,-27.6,.,0.0,.
NC(=O)c1nn(-c2ccc(Cl)cc2Cl)c(=O)cc1O,-14.5,6.6,0.1,3.1,44.0*,.
Cc1ccccc1C(=O)N/N=C1\SCC(=O)N1Cc1ccco1,-7.6,3.9,0.7,9.8,43.6*,1.5
C[C@H]1CN([C@@H](C)CO)C(=O)c2cc(NS(=O)(=O)c3ccc(F)cc3)ccc2O[C@@H]1CN(C)C(=O)NC1CCCCC1,-8.2,.,-5.8,-13.4[16.7 µM],-0.3,3.2
COc1ccc2cc(CN(CC3CCCO3)C(=S)Nc3ccccc3)c(=O)[nH]c2c1 (centres undefined),18.7,12.5,43.3,5.2,0.1,.

# Screening data (PubChem)
